In ChEMBL document CHEMBL4393722, “Development of the "hidden" multifunctional agents for Alzheimer's disease” (Eur J Med Chem, 2019):
Activity calls are given as the source filed them. No cut-off for these calls is given here.

Legend:
[1] = molecular target: Amyloid-beta precursor protein (Homo sapiens) (UniProt P05067); test: Inhibition of HFIP-pretreated amyloid beta (1 to 42) (unknown origin) self-aggregation at 20 uM after 72 hrs by uranyl acetate staining based transmission electron microscopy
Outline: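 Aβ1-42 was incubated alone or with compound for 72 h at 37 °C. Fibril formation was then examined by transmission electron microscopy, with curcumin as positive control.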

Danio rerio [2] = species: Danio rerio; test: Cognition enhancement in aluminium chloride-induced Alzheimer's disease zebra fish model assessed as Response efficiency at 50 uM treated from 3 dpf to 5 dpf relative to control; assay type: functional
Outline: (§1)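 Zebrafish larvae were exposed to 150 µM AlCl₃ from 3 to 5 dpf, with the test drug co-administered over the same 3–5 dpf window. There were 30 fish per group. Dyskinesia recovery rate (DRR) and response efficiency (RE) were both calculated from the average swimming speed of drug-treated fish, with p values reported.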

Mus musculus [3] = test: Cognition enhancement in aluminium trichloride-induced amnesia mouse model assessed as error times at 2 mg/kg administered via gastric gavage for 30 days by SMG-2 programmable water maze test; assay type: functional, organism-based
Danio rerio [4] = species: Danio rerio; test: Cognition enhancement in aluminium chloride-induced Alzheimer's disease zebra fish model assessed as Dyskinesia recovery rate at 250 uM treated from 3 dpf to 5 dpf relative to control; assay type: functional; outline: as §1
Danio rerio [5] = species: Danio rerio; test: Cognition enhancement in aluminium chloride-induced Alzheimer's disease zebra fish model assessed as Response efficiency at 10 uM treated from 3 dpf to 5 dpf relative to control; assay type: functional; outline: as §1
Mus musculus [6] = test: Cognition enhancement in aluminium trichloride-induced amnesia mouse model assessed as total swimming time at 2 mg/kg administered via gastric gavage for 30 days by SMG-2 programmable water maze test; assay type: functional, organism-based
Danio rerio [7] = species: Danio rerio; test: Cognition enhancement in aluminium chloride-induced Alzheimer's disease zebra fish model assessed as Response efficiency at 250 uM treated from 3 dpf to 5 dpf relative to control; assay type: functional; outline: as §1
Danio rerio [8] = species: Danio rerio; test: Cognition enhancement in aluminium chloride-induced Alzheimer's disease zebra fish model assessed as Dyskinesia recovery rate at 10 uM treated from 3 dpf to 5 dpf relative to control; assay type: functional; outline: as §1
Danio rerio [9] = species: Danio rerio; test: Cognition enhancement in aluminium chloride-induced Alzheimer's disease zebra fish model assessed as Dyskinesia recovery rate at 50 uM treated from 3 dpf to 5 dpf relative to control; assay type: functional; outline: as §1
[10] = Metal chelating activity assessed as compound-Cu2+ complex formation by measuring decrease in absorption with spectral shift to red end at 25 uM incubated for 5 mins in presence of 25 uM CuCl2 by UV-visible spectrophotometry
[11] = Metal chelating activity assessed as compound-Zn2+ complex formation at 25 uM incubated for 5 mins in presence of 25 uM ZnCl2 by UV-visible spectrophotometry
[12] = molecular target: Amyloid-beta precursor protein (Homo sapiens) (UniProt P05067); test: Inhibition of HFIP-pretreated amyloid beta (1 to 42) (unknown origin) self-aggregation at 20 uM after 48 hrs by thioflavin-T fluorescence assay
[13] = Metal chelating activity assessed as compound-Fe2+ complex formation at 25 uM incubated for 5 mins in presence of 25 uM FeSO4 by UV-visible spectrophotometry

Sequence of Amyloid-beta precursor protein (Homo sapiens) (P05067 whole entry): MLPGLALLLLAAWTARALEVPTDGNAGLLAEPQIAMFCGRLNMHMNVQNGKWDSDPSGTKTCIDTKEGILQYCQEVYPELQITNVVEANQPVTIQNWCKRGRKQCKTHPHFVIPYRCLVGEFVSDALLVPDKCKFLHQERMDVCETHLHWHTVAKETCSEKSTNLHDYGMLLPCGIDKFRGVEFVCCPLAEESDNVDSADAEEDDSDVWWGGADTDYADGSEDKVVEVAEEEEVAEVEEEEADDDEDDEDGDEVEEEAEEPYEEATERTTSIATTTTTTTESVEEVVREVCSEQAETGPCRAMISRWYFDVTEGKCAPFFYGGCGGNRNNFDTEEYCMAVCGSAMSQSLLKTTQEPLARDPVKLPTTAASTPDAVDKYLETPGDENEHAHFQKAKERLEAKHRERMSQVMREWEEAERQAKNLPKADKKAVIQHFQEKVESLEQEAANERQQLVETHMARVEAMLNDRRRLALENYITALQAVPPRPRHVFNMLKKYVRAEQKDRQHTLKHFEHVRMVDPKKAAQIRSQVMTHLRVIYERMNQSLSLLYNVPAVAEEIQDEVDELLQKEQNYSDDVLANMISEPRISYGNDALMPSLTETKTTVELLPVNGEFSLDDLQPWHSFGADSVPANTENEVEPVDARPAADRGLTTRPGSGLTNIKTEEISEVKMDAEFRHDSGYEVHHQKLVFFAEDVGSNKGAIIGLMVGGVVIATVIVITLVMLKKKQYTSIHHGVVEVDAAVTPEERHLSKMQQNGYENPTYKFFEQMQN

SMILES | inhibition [1] | Activity (Danio rerio [2]) [%] | Activity (Mus musculus [3]) | Activity (Danio rerio [4]) [%] | Activity (Danio rerio [5]) [%] | Activity (Mus musculus [6]) | Activity (Danio rerio [7]) [%] | Activity (Danio rerio [8]) [%] | Activity (Danio rerio [9]) [%] | Activity [10] | Activity [11] | inhibition [12] [%] | Activity [13]
COc1cc(/C=C/C(=O)CC(=O)/C=C/c2ccc(O)c(OC)c2)ccc1O | Active | – | – | – | – | – | – | – | – | – | – | – | –
CCN(C)C(=O)Oc1cccc([C@H](C)N(C)C)c1 [RIVASTIGMINE] | – | 86.6 | inactive | 58.6 | 126.3 | inactive | 175.1 | 53.4 | 64 | – | – | – | –
CC(c1cc(O)c2ncccc2c1)N(C)C (centres undefined) | Active | – | – | – | – | – | – | – | – | Active | Active | 44 | Active
